ASAP1 GAP inh = inhibitors of human ASAP1 ArfGAP activity, primary screen, biochemical, fluorescence polarization | Arf-GAP with SH3 domain, ANK repeat and PH domain-containing protein 1 (Homo sapiens), … | ASAP1-stimulated ARF1 GTP hydrolysis, GDP FP detection | inhibition, % at 16.5 µM | 360,000 tested, 0.19% active; in the data active = inhibition above about 25%
Target sequence (Q9ULH1 325-724 limits assumed): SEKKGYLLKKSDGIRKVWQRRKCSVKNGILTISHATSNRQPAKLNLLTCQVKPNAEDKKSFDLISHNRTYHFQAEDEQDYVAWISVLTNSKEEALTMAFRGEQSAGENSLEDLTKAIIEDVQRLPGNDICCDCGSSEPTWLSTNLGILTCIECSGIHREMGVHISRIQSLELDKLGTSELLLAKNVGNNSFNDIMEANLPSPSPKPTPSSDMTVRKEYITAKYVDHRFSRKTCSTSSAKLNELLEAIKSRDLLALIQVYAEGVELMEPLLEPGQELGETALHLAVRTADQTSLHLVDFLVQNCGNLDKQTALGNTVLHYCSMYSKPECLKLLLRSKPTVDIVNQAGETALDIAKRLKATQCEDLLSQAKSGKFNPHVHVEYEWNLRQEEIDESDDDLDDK
MsrA act = bovine MsrA enzyme activators, primary screen, biochemical, absorbance, HTS; Methionine sulfoxide reductase A (Bos taurus); purified bovine MsrA, absorbance read-out; activation, % at 10.6 µM; 360,000 tested, 0.3% active; AID 602163, 2012; in the data active = activation above about 7.5%
ARFGAP1 inhibitor = inhibitors of rat ARFGAP1 GAP activity, primary screen, biochemical, fluorescence polarization, GDP tracer. 360,000 tested, 0.26% active. inhibition, % at 16.5 µM. Arfgap1-stimulated ARF1 GTP hydrolysis, GDP FP detection. AID 651572, 2012. ADP-ribosylation factor GTPase-activating protein 1 (Rattus norvegicus), Q62848;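 active = inhibition above a per-plate limit, mean inhibition of low control wells plus 3 SD, cut at about 25% in these data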
Target sequence (Q62848 1-136 limits assumed): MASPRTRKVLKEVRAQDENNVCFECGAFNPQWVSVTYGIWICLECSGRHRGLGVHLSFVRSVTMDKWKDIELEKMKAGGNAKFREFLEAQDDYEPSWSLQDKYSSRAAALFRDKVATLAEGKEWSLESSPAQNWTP
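Material – truncated rat Arfgap1 GAP domain · Buffer or medium – HEPES-based buffer, pH 7.5 · Reagent – human ARF1(Δ1-17)-GTP substrate · Dosing – 16.5 µM single point, 1.26% DMSO · Schedule – GTP hydrolysis reaction 2 h at 25 °C · Technique – GDP detection by fluorescence polarization · Benchmarks – No-Arfgap1 wells (100%) versus DMSO full-reaction wells (0%) · Repeats – single replicate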
MsrA inhibitor = bovine MsrA enzyme inhibitors, primary screen, biochemical, absorbance, HTS | Methionine sulfoxide reductase A (Bos taurus) | purified bovine MsrA, absorbance read-out | inhibition, % at 15.5 µM | 360,000 tested, 0.75% active | AID 651718, 2012
MsrA conf = bovine MsrA inhibitors, retest, confirmation, biochemical, absorbance, HTS. purified bovine MsrA, absorbance read-out. shares compounds with MsrA inhibitor. AID 651822, 2012. 2,300 tested, 41% active. inhibition, % at 15.5 µM;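 note: coupled to thioredoxin reductase with NADPH and selenocystamine and DMSO as substrate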
Each line names hits and unclear results; the compound was inactive in the other large screens (follow-up assays come after a bar, where shown). Compounds with a hit are over-represented: about 1.4% of the library has one in this group of screens. Cut-off read from the data, not from the text of the source, unless noted: active = inhibition above about 4.5%; inactive = the rest.

N#C/C(=C\c1ccc(O)c([N+](=O)[O-])c1)C(=O)NCc1ccccc1	MsrA inhibitor 5.5 | MsrA conf inactive
O=C(c1ccc(F)cc1)N1CCN(c2cc(=O)[nH]nc2-c2ccccc2)CC1	none
CCc1occc(=O)c1Oc1cc(NN2CCCCC2)c([N+](=O)[O-])cc1[N+](=O)[O-]	MsrA inhibitor 13.4 | MsrA conf 9.0
CCN(CC)c1ccc(/C=N/NC(=O)CCC(=O)NCc2ccccc2)c(O)c1	MsrA inhibitor 4.7 | MsrA conf 4.8
COCCNC(=S)N(CCO)Cc1cc2cc3c(cc2[nH]c1=O)OCO3	MsrA inhibitor 5.1 | MsrA conf 5.1
COc1ccc(S(=O)(=O)NCc2cccnc2)cc1OC	none
CN(Cc1cccs1)c1ncnc2sccc12	none
COc1ccc(C(=O)N/C(=C\c2cn(C)c3ccccc23)C(=O)N2CCOCC2)cc1OC	MsrA inhibitor 4.8 | MsrA conf inactive
Cc1cc(C(=O)N/N=C/c2c(C)n(C)c3ccccc23)n[nH]1	MsrA inhibitor 6.9 | MsrA conf inactive
N#C/C(=C\C=C\c1ccccc1)C(=O)NCc1ccco1	none
Cc1ccc(S(=O)(=O)c2c(N)n(NC(=O)c3ccco3)c3nc4ccccc4nc23)cc1	MsrA inhibitor 4.8 | MsrA conf inactive
COc1ccc(CCNC(=O)COC(=O)c2ccccn2)cc1	none
Cc1ccsc1C(=O)N(CC(C)C)c1c(N)n(Cc2ccccc2)c(=O)[nH]c1=O	none
Cc1ccsc1/C=N/Nc1nc2ccccc2[nH]1	MsrA inhibitor 4.8 | MsrA conf inactive
CCc1noc(C)c1C(=O)Nc1nc(-c2cc(C)ccc2C)c(C)s1	MsrA inhibitor 18 | MsrA conf 21
CN(C)S(=O)(=O)c1ccc2nc(NC(=O)c3cccs3)sc2c1	MsrA inhibitor 6.2 | MsrA conf 5.4
C/C(=N\NC(=O)c1cccnc1)c1cc2ccccc2o1	MsrA inhibitor 6.7 | MsrA conf 6.0
CN(CC(=O)NCCc1ccc(F)cc1)Cc1cccc(Cl)c1	none
COc1ccccc1NC(=O)CCSc1nnc(-c2ccncc2)o1	none
O=C(N/N=C/c1ccc(N2CCCC2)c([N+](=O)[O-])c1)c1cccnc1	MsrA inhibitor 7.5 | MsrA conf 5.5
Nc1nc2nccc(-c3ccccn3)n2n1	none
Cc1ccc(OCC(=O)N/N=C/C=C/c2ccco2)cc1	MsrA inhibitor 4.7 | MsrA conf inactive
CCN(C(=O)CSc1nc2nc(C)cc(C)n2n1)c1cccc(C)c1	none
CCN(CC)c1ccc(/C=N/NC(=O)CNC(=O)C2COc3ccccc3O2)c(O)c1 (configuration not stated)	MsrA inhibitor 5.2 | MsrA conf inactive
CCOc1ccc(-n2c(SCC(=O)NCc3ccco3)nc3c(c2=O)SCC3)cc1	none
CC(C)OP(=O)(OC(C)C)C1(NS(=O)(=O)c2ccc(Cl)cc2)C=C(Cl)C(=O)C(Cl)=C1	none
CN(Cc1cnn(C)c1)Cc1nc(COc2ccccc2)no1	none
O=C(N/N=C/c1ccc(-c2ccccc2[N+](=O)[O-])o1)c1cccnc1	MsrA inhibitor 7.1 | MsrA conf inactive
CCN(CC)C(=O)c1ncn2c1C(=O)NC[C@@H]2C	none (no result: MsrA act)
O=C1CCCN1c1cc(Cl)cc(Cl)c1	none
CN(C)S(=O)(=O)c1cccc(C(=O)OCC(=O)Nc2sccc2C#N)c1	none (no result: ASAP1 GAP inh, ARFGAP1 inhibitor, MsrA inhibitor)
COc1cc(/C=N/Nc2cc(C)nc(N)n2)ccc1O	MsrA inhibitor 6.8 | MsrA conf 5.2
O=S1(=O)N=C(N2CCCc3ccccc32)c2ccccc21	MsrA inhibitor 10.1 | MsrA conf inactive
O=C(CN1C(=O)COc2ccc(Cl)cc21)Nc1ccccn1	none
CCOC(=O)c1ccc(NC(=O)/C=C/c2cccs2)cc1	none
CN(C(=O)c1ccccc1C(=O)OCC(=O)c1ccc(Br)cc1)c1ccccc1	none
OC[C@@H]1CN(Cc2cccs2)C[C@H](n2cnc3c(NCc4ccco4)ncnc32)O1	none
CCc1noc(C)c1C(=O)Nc1nc2c(C)cccc2s1	none
COc1ccccc1/C=N/NC(=O)c1sc(C)nc1C	MsrA inhibitor 5.1 | MsrA conf inactive
O=C(O)c1ccc(N(c2ccccc2)c2ccccc2)cc1	MsrA inhibitor 5.1 | MsrA conf inactive
CCC(Sc1nc2ccccc2s1)C(=O)Nc1cc(C)on1 (configuration not stated)	none
NS(=O)(=O)c1ccc(NC(=O)/C=C/c2cccs2)cc1	MsrA inhibitor 8.2 | MsrA conf 5.1
CCOC(=O)c1nnn(-c2nonc2-n2cccc2)c1CCl	MsrA inhibitor 6.4 | MsrA conf 5.3
O=C(O)CSc1cc(NS(=O)(=O)c2ccc(Br)cc2)c2ccccc2c1O	MsrA act 9.3, MsrA inhibitor 4.9 | MsrA conf inactive
Cc1ccc(-c2nc(Nc3ccc(O)cc3)c3ccccc3n2)cc1	none
CCOC(=O)/C(C#N)=C/Nc1ccccc1OC(F)(F)F	MsrA inhibitor 11.4 | MsrA conf 7.1
O=C(NCCNC(=O)c1cc(Cl)ccc1Cl)c1ccccn1	none
O=Cc1ccc(-c2cccc(C(=O)O)c2)o1	MsrA inhibitor 4.7 | MsrA conf inactive
CCOC(=O)c1cnc(Nc2nc3ccccc3o2)nc1C	none
COc1cccc2cc3c(=O)oc4ccccc4c3nc12	MsrA inhibitor 18.5 | MsrA conf 13.4
COC(=O)[C@@H](C)NC(=O)c1ccc2oc(CCc3ccccc3)nc2c1	none
O=C(N/N=C/c1ccc(O)c(O)c1)N/N=C/c1ccc(O)c(O)c1	MsrA inhibitor 5.7 | MsrA conf inactive
O=S1(=O)CCC(N=Cc2ccc(-c3ccc(Cl)cc3)o2)C1 (configuration not stated)	MsrA inhibitor 4.8 | MsrA conf inactive
O=C(O)c1ccc(N2C(=O)/C(=C\c3ccccc3)N=C2c2ccccc2)cc1	none
CCOC(=O)/C(C#N)=C/Nc1ccccc1NS(=O)(=O)c1cccc(C(C)=O)c1	MsrA inhibitor 6.0 | MsrA conf inactive
Cc1ccc(S(=O)(=O)NNC(=O)c2sc(=S)n(C)c2C)cc1	none
O=C1OCCN1c1c(-c2ccccc2)c(-c2cccs2)nc2c(-c3ccccc3)cccc12	none (no result: ASAP1 GAP inh, ARFGAP1 inhibitor, MsrA inhibitor)
